Data from ChEMBL document CHEMBL1770062, “Synthesis and in vitro antitumor activity of new butenolide-containing dithiocarbamates” (Bioorg Med Chem Lett, 2011).

Key:
Assay type in all cases: functional, cell-based; call rule not given here
[1] = Antitumor activity against human EC9706 cells after 72 hrs by MTT assay
In short: (§1)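 Cells in RPMI 1640 with 10% FBS, 2 mm glutamine, penicillin and streptomycin were seeded at 5 × 10³ per well in 96-well plates. After 24 h at 37 °C the medium was replaced with medium holding compound at several concentrations, and cells were exposed for 72 h. MTT (5 mg/mL stock in PBS) was added for 4 h at 37 °C, formazan was dissolved in DMSO and absorbance read at 490 nm. IC50 was taken from dose–response curves, at least three independent experiments, mean ± SE.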

HeLa = assay: Antitumor activity against human HeLa cells after 72 hrs by MTT assay; in short: as §1
PC-3 = assay: Antitumor activity against human PC3 cells after 72 hrs by MTT assay; in short: as §1
[2] = Antitumor activity against human SPC-A1 cells after 72 hrs by MTT assay; in short: as §1
MCF7 = assay: Antitumor activity against human MCF7 cells after 72 hrs by MTT assay; in short: as §1
[3] = Homo sapiens, EC9706, 72 h, read-out: IC50
[4] = Homo sapiens, HeLa, 72 h, read-out: IC50
[5] = Homo sapiens, PC-3, 72 h, read-out: IC50
[6] = Homo sapiens, SPCA1, 72 h, read-out: IC50
[7] = Homo sapiens, MCF7, 72 h, read-out: IC50

Row | Compound | IC50 [1, 3] | IC50 (HeLa; [4]) | IC50 (PC-3; [5]) | IC50 [2, 6] | IC50 (MCF7; [7]) | IC50 ([1]; ec9706) | IC50 (HeLa; hela) | IC50 (PC-3; pc-3) | IC50 ([2]; spc-a1) | IC50 (MCF7; mcf7)
1 | O=C1CC2(CO1)CSC(=S)N2c1ccccc1O (centres undefined) | > 50 µg/mL | > 50 µg/mL | > 50 µg/mL | > 50 µg/mL | > 50 µg/mL |  |  |  |  | 
2 | Cc1ccc(N2C(=S)SCC23COC(=O)C3)cc1 (centres undefined) | > 50 µg/mL | > 50 µg/mL | 98.1 µM | > 50 µg/mL | > 50 µg/mL |  |  |  |  | 
3 | O=C1C=C(CSC(=S)N2CCOCC2)CO1 | > 50 µg/mL | > 50 µg/mL | > 50 µg/mL |  | > 50 µg/mL |  |  |  |  | 
4 | O=C1CC2(CO1)CSC(=S)N2c1ccc(Cl)cc1 (centres undefined) | 32.6 µM | > 50 µg/mL | > 50 µg/mL | > 50 µg/mL | > 50 µg/mL |  |  |  |  | 
5 | O=C1C=C(CSC(=S)N2CCCC2)CO1 | 106 µM | > 50 µg/mL | > 50 µg/mL | 60 µM | 169 µM |  |  |  |  | 
6 | CN(C)C(=S)SCC1=CC(=O)OC1 | 7.55 µM | > 50 µg/mL | > 50 µg/mL | > 50 µg/mL | 159 µM |  |  |  |  | 
7 | O=C1OCC=C1CSC(=S)NCc1ccccc1 | 34.3 µM | 15.1 µM | 13.7 µM | 20.1 µM | 31.9 µM |  |  |  |  | 
8 | O=C1OCC=C1CSC(=S)N1CCOCC1 | 26 µM | 2.43 µM | 48.8 µM | 37.9 µM | 60.3 µM |  |  |  |  | 
9 | O=C1OCC=C1CSC(=S)Nc1ccccc1 | 16.2 µM | 111 µM | 186 µM | 95.3 µM | 89.9 µM |  |  |  |  | 
10 | O=C1OCC=C1CSC(=S)N1CCCC1 | 14.4 µM | 2.63 µM | 114 µM | 31.4 µM | 56.4 µM |  |  |  |  | 
11 | O=C1CC2(CO1)CSC(=S)N2Cc1ccccc1 (centres undefined) | > 50 µg/mL | > 50 µg/mL | > 50 µg/mL | > 50 µg/mL | > 50 µg/mL |  |  |  |  | 
12 | CC(C)N(C(=S)SCC1=CC(=O)OC1)C(C)C | 49.2 µM | 28.5 µM | > 50 µg/mL | > 50 µg/mL | > 50 µg/mL |  |  |  |  | 
13 | O=C1CC2(CO1)CSC(=S)N2c1ccccc1 (centres undefined) | 128 µM | 18 µM | > 50 µg/mL | 101 µM | 134 µM |  |  |  |  | 
14 | O=C1CC2(CO1)CSC(=S)N2C1CC1 (centres undefined) | > 50 µg/mL | 28.7 µM | > 50 µg/mL | > 50 µg/mL | > 50 µg/mL |  |  |  |  | 
15 | Cc1ccc(NC(=S)SCC2=CCOC2=O)cc1 | 91 µM | 5.44 µM | 93.5 µM | 63.8 µM | 97.4 µM |  |  |  |  | 
16 | O=C1CC2(CO1)CSC(=S)N2c1ccc(F)cc1 (centres undefined) | > 50 µg/mL | > 50 µg/mL | > 50 µg/mL | > 50 µg/mL | > 50 µg/mL |  |  |  |  | 
17 | CN1CCN(C(=S)SCC2=CC(=O)OC2)CC1 | 35.8 µM | > 50 µg/mL | > 50 µg/mL | > 50 µg/mL | > 50 µg/mL |  |  |  |  | 
18 | O=C1OCC=C1CSC(=S)NC1CC1 | 53.6 µM | 24.1 µM | 117 µM | 57.5 µM | 94.9 µM |  |  |  |  | 
19 | O=C1OCC=C1CSC(=S)Nc1ccc(Cl)cc1 |  |  |  |  |  | Not Active | Not Active | Not Active | Not Active | Not Active
20 | CN(Cc1ccccc1)C(=S)SCC1=CC(=O)OC1 | > 50 µg/mL | > 50 µg/mL | > 50 µg/mL | > 50 µg/mL | > 50 µg/mL |  |  |  |  | 
21 | CN1CCN(C(=S)SCC2=CCOC2=O)CC1 | 14.3 µM | 0.77 µM | 40.5 µM | 53.7 µM | 86.5 µM |  |  |  |  | 
22 | CN(C)C(=S)SCC1=CCOC1=O | 182 µM | 114 µM | 147 µM | > 50 µg/mL | > 50 µg/mL |  |  |  |  | 
23 | CC(C)NC(=S)SCC1=CCOC1=O | 59.4 µM | 137 µM | 49.4 µM | 108 µM | 134 µM |  |  |  |  | 
24 | CNC(=S)SCC1=CCOC1=O | 85.4 µM | 36.1 µM | 76.5 µM | 43.9 µM | 83.1 µM |  |  |  |  | 
25 | CCN(CC)C(=S)SCC1=CC(=O)OC1 | > 50 µg/mL | 21 µM | > 50 µg/mL | 57.1 µM | > 50 µg/mL |  |  |  |  | 
26 | CCN(CC)C(=S)SCC1=CCOC1=O | 136 µM | 1.39 µM | 57.1 µM | 87 µM | 121 µM |  |  |  |  | 
27 | O=c1[nH]cc(F)c(=O)[nH]1 [FLUOROURACIL] | 20.3 µM | 41.5 µM | 29.3 µM | 26.9 µM | 7.54 µM |  |  |  |  | 
28 | O=C1OCC=C1CSC(=S)NC1CCCCC1 | > 50 µg/mL | 150 µM | > 50 µg/mL | > 50 µg/mL | 180 µM |  |  |  |  | 
29 | CCNC(=S)SCC1=CCOC1=O | 44.4 µM |  | 30.6 µM |  | 80.1 µM |  | Not Active |  | Not Active | 
